Measurements as given in ChEMBL document CHEMBL1137383, “New efficient substrates for semicarbazide-sensitive amine oxidase/VAP-1 enzyme: analysis by SARs and computational docking” (J Med Chem, 2006).
Calls of active or inactive are those of the source. The calls are words filed in the database; no cut-off is given here.

Assays:
[1] = target: T1, Amine oxidase [copper-containing] 3 (Homo sapiens) (UniProt Q16853); assay: Activity of human SSAO measured as hydrogen peroxide production at 1 mM relative to benzylamine oxidation; format: functional
T1 sequence (whole entry): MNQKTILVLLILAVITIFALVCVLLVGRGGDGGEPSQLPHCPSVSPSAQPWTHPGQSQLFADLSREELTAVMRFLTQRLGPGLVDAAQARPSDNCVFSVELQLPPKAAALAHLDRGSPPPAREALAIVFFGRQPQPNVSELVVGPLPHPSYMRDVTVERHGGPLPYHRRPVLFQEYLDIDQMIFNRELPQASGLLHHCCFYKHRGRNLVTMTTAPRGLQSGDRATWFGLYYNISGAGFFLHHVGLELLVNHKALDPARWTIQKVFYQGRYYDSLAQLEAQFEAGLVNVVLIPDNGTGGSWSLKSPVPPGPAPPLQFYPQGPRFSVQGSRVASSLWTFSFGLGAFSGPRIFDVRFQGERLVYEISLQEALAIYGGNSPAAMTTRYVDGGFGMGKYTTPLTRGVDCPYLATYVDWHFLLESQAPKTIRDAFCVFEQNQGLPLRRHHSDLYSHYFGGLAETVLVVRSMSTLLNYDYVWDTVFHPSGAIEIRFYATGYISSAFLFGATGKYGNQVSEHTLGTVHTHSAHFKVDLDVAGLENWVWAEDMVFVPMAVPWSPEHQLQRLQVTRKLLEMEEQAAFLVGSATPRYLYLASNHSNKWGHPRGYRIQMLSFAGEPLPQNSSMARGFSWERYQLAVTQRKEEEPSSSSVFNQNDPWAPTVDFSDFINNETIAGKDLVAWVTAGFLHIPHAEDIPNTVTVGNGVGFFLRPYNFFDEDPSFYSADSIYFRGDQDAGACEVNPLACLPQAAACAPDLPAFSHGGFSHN
Method in brief: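 Human recombinant VAP-1 (0.1 µg protein/assay) in 0.2 mol/L phosphate buffer pH 7.4, 50 min at 37 °C; amine at 1 mM added with HRP/Amplex Red mix. H2O2 fluorescence (ex 545/em 590) read every 5 min, quantified against H2O2 standard curve; semicarbazide-preincubated (250 µM, 20 min) background subtracted. Mean percentage relative to benzylamine-derived H2O2.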

[2] = target: T2, Amine oxidase [copper-containing] 3 (Mus musculus) (UniProt O70423); assay: Activity of mouse SSAO measured as hydrogen peroxide production at 100 uM relative to benzylamine oxidation; format: functional
T2 sequence (whole entry): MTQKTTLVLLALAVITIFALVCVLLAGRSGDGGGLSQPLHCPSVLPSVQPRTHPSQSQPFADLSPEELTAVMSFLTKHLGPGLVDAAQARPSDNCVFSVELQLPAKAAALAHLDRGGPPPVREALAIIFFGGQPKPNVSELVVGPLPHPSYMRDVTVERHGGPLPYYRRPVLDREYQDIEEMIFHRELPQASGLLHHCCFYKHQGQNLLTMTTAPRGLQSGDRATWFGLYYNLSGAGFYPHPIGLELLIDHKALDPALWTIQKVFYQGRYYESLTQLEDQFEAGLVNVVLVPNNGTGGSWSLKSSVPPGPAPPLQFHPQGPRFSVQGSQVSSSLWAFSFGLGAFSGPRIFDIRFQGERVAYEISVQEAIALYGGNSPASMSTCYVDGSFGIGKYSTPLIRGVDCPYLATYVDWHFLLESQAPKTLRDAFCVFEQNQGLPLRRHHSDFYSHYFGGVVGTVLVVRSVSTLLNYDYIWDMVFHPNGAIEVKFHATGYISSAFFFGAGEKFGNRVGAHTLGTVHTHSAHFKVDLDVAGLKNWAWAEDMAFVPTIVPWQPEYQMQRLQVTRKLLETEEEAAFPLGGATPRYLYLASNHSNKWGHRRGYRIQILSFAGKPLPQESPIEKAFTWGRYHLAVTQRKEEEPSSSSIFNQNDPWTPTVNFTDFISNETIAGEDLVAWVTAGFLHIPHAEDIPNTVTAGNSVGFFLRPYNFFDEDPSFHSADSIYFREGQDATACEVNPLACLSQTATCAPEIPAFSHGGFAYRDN
Method in brief: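 Mouse adipose tissue membranes (Swiss mice, 1 µg protein/assay) in 0.2 mol/L phosphate buffer pH 7.4, 50 min at 37 °C; amine at 100 µM added with HRP/Amplex Red. H2O2 fluorescence (ex 545/em 590) vs H2O2 standard curve, minus 250 µM semicarbazide (20 min preincubation) background. Mean percentage relative to benzylamine-derived H2O2.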

Adipocyte [3] = assay: Stimulation of glucose transport in mouse adipocytes at 0.1 mM in presence of sodium orthovanadate; format: functional, cell-based
Method in brief: (§1)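 Adipocytes from internal fat pads of male Swiss mice (30-35 g), collagenase-isolated, incubated 45 min at 37 °C with amine ± 1 mM sodium orthovanadate (± 1 mM semicarbazide); then 2-deoxy-D-[3H]glucose (0.1 mM final) uptake over 10 min. Two experiments in triplicate, mean ± SEM.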

Adipocyte [4] = assay: Stimulation of glucose transport in mouse adipocytes at 1 mM in presence of sodium orthovanadate; format: functional, cell-based; method in brief: as §1

`CCc1ccc(CN)cc1` gave an Activity [1] of 14% and an Activity [2] of 26%.

`NCc1cccc([N+](=O)[O-])c1O` was tested, and the Activity [1] was 0.11% and the Activity [2] was 5.47%.

Work on `COc1ccc(O)c(CN)c1` yielded an Activity [1] of 0% and an Activity [2] of 0%.

Work on `NCc1ccc(C(=O)O)cc1` yielded an Activity [1] of 0% and an Activity [2] of 4.06%.

`NCc1cccc(CNC(=O)c2ccccc2)c1` showed an Activity [1] of 17% and an Activity [2] of 58%.

For `COc1ccc(CCN)cc1OC`, the Activity [1] was 0% and the Activity [2] was 3.8%.

Compound `CC(C)c1ccc(CN)cc1` has an Activity [1] of 0% and an Activity [2] of 0%.

In the case of `Cc1ccc(CN)cc1F`, the Activity [1] is reported as 88% and the Activity [2] is reported as 133%.

With `NCCc1ccc(O)c(O)c1` the Activity [1] was 0% and the Activity [2] was 0%.

`COc1ccc(CN)c2ccccc12` gave an Activity [1] of 0.7% and an Activity [2] of 0%.

With `NCc1cccc(CN)c1` the Activity [1] was 0% and the Activity [2] was 0%.

With `NCc1ccccc1F` the Activity [1] was 1.3% and the Activity [2] was 44%.

`Cc1ccc(CN)cc1` gave an Activity [1] of 0% and an Activity [2] of 0%.

With `CC(=O)NCc1cccc(CN)c1` the Activity [1] was 3% and the Activity [2] was 16%.

`NCc1ccc(OC(F)(F)F)cc1` showed an Activity [1] of 0% and an Activity [2] of 66.2%.

With `NCc1cccc(CNC(=O)c2ccc(O)cc2O)c1` the Activity [1] was 0% and the Activity [2] was 0%.

`CCCCc1ccc(CN)cc1` gave an Activity [1] of 5% and an Activity [2] of 24%.

Work on `NCc1cccc(CNC(=O)c2ccc(O)cc2)c1` yielded an Activity [1] of 5% and an Activity [2] of 26%.

Compound `NCc1ccc(-c2ccccc2)cc1` has an Activity [1] of 0% and an Activity [2] of 3.77%.

In the case of `NCc1cccc(CNC(=O)c2ccc(Br)cc2)c1`, the Activity [1] is reported as 16% and the Activity [2] is reported as 46%.

With `CC(=O)N[C@H](C(=O)NCc1cccc(CN)c1)c1ccccc1` the Activity [1] was 2% and the Activity [2] was 13%.

`COc1ccc(CN)cc1` was tested, and the Activity [1] was 0% and the Activity [2] was 4.56%.

`Cc1ccc(S(=O)(=O)NCc2cccc(CN)c2)cc1` gave an Activity [1] of 12% and an Activity [2] of 14%.

Compound `C=CCOC(=O)NCc1cccc(CN)c1` has an Activity [1] of 21% and an Activity [2] of 49%.

`NCc1ccc(C(F)(F)F)cc1` was tested, and the Activity [1] was 4% and the Activity [2] was 35%.

For `NCc1cccc(CNC(=O)CI)c1`, the Activity [1] was 38% and the Activity [2] was 61%.

`NCc1ccc(O)c(Br)c1` gave an Activity [1] of 0% and an Activity [2] of 0%.

`NCc1ccc(OCc2ccccc2)cc1` gave an Activity [1] of 0% and an Activity [2] of 0%.

`COc1cccc2[nH]cc(CCN)c12` showed an Activity [1] of 0% and an Activity [2] of 5.54%.

`COc1cc(F)cc(CN)c1` showed an Activity [1] of 2.53% and an Activity [2] of 4.86%.

Compound `NCCOc1ccccc1` has an Activity [1] of 17.9% and an Activity [2] of 14.6%.

`CCC(=O)NCc1cccc(CN)c1` was tested, and the Activity [1] was 4% and the Activity [2] was 27%.

`NCc1ccccc1` was tested, and the Activity [1] was 100%, the Activity (Adipocyte [3]) was “Active” and the Activity (Adipocyte [4]) was “Active”. It also gave an Activity [2] of 100%.

`NCc1ccc(CN)cc1` showed an Activity [1] of 0% and an Activity [2] of 0%.

For `NCc1ccc(OC(F)(F)F)cc1OC(F)(F)F`, the Activity [1] was 0% and the Activity [2] was 0%.

Compound `NCCc1ccccc1` has an Activity [1] of 21% and an Activity [2] of 19%.

`COc1cc(CN)cc(OC)c1` gave an Activity [1] of 0% and an Activity [2] of 0.75%.

For `NCc1ccc(C(=O)NCc2cccc(CN)c2)cc1`, the Activity [1] was 17% and the Activity [2] was 12%.

For `NCc1ccc(F)cc1`, the Activity [1] was 134% and the Activity [2] was 127%.

In the case of `NCCCc1ccccc1`, the Activity [1] is reported as 44% and the Activity [2] is reported as 40%.

`NCCc1ccc(F)cc1` was tested, and the Activity [1] was 35% and the Activity [2] was 18%.

`NCc1c(O)ccc2ccccc12` gave an Activity [1] of 0% and an Activity [2] of 0%.

`CC(C)(C)c1ccc(CN)cc1` gave an Activity [1] of 0% and an Activity [2] of 1%.

For `CC(N)c1cccc2ccccc12` (centres undefined), the Activity [1] was 11% and the Activity [2] was 0%.

With `NCCCCc1ccccc1` the Activity [1] was 166%, the Activity (Adipocyte [3]) was “Active” and the Activity (Adipocyte [4]) was “Active”. It also gave an Activity [2] of 71%.
